The term IC50 denotes the concentration at which inhibition is half-maximal.

The values below come from ChEMBL document CHEMBL2311307, “Polymethoxyflavones as agents that prevent formation of cataract: nobiletin congeners show potent growth inhibitory effects in human lens epithelial cells” (Bioorg Med Chem Lett, 2013).

Molecules are shown by their SMILES. Calls of active or inactive are those of the source. The rule behind the calls is not given here.

Experiment [1] can be described thus: Growth inhibition of human SRA 01/04 cells at 32 uM after 4 days by Alamar blue assay. The experiment is classed as functional. To be noted: 96 h, read-out: GI. In short, it runs like this: (§1)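 SRA01/04 human lens epithelial cells grown in DMEM with 20% heat-inactivated FBS plus penicillin/streptomycin/neomycin, 37 °C, 5% CO₂. Seeded at 3 × 10³ cells/well and treated in DMEM with varied flavonoid concentrations for up to 4 days. Alamar Blue added for the final 2 h, fluorescence read at ex 530/em 590 nm. Inhibition taken from the day 4 minus day 0 fluorescence change, treated versus control. n = 4, mean ± SD.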
For orientation: Resazurin is reduced to fluorescent resorufin, in cell work by metabolically active cells.

Experiment [2] in a line: […] human SRA 01/04 cells assessed as inhibition of PMA-induced proMMP9 expression after 24 hrs by gelatin zymographic analysis. Format: functional, cell-based.
The species entered for experiment [3] is Homo sapiens. The experiment in a line: Growth inhibition of human SRA 01/04 cells assessed as reduction in PCNA expression at 64 uM after 4 days by Western blot analysis. The experiment is classed as functional. In short, it runs like this: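 SRA01/04 cells plated at 2 × 10⁵ cells/dish, then harvested and lysed in RIPA buffer (pH 7.5 Tris–HCl, with orthovanadate, PMSF and protease inhibitors). 7 µg protein run on 12.5% SDS-PAGE and transferred to PVDF. Probed overnight at 4 °C with mouse anti-PCNA or anti-β-actin, then alkaline phosphatase secondary for 1 h at room temperature. Bands developed with BCIP/NBT.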

Experiment [4] is described as follows: Growth inhibition of human SRA 01/04 cells at 64 uM after 4 days by Alamar blue assay. To be noted: 96 h, read-out: GI. Format: functional. Summed up:
as §1

Experiment [5] is filed under the species Homo sapiens. The experiment in a line: Growth inhibition of human SRA 01/04 cells after 4 days by Alamar blue assay. The experiment is classed as functional. In short, it runs like this:
as §1

With `COc1cc(-c2cc(=O)c3c(O)c(OC)c(OC)c(OC)c3o2)ccc1O`, in experiment [1], the inhibition of growth at 32 µM worked out at 64.1%. The same measure, in the same setting: in the case of `COc1ccc(-c2cc(=O)c3c(OC)c(OC)c(OC)c(OC)c3o2)cc1` [TANGERETIN] it was 75.9%. On to `COc1cccc(OC)c1-c1cc(=O)c2c(OC)c(OC)c(OC)c(OC)c2o1`, for which the IC50 in experiment [2] was greater than 64 µM. Further, in experiment [1], the inhibition of growth at 32 µM is 75.9%. Turning to `COc1cccc(-c2cc(=O)c3c(OC)c(OC)c(OC)c(OC)c3o2)c1`, in experiment [1], the inhibition of growth at 32 µM was determined as 42%. On the same count and under the same terms, in the case of `COc1c(OC)c(OC)c2c(=O)cc(-c3cc(O)cc(O)c3)oc2c1OC` it was 11.5%; in that of `COc1c(OC)c(OC)c2c(=O)cc(-c3ccc(O)cc3)oc2c1OC`, 32%; in that of `COc1cc(-c2cc(=O)c3c(OC)c(OC)c(OC)c(OC)c3o2)ccc1O`, 30.7%. On the same count and under the same terms, in the case of `COc1c(OC)c(OC)c2c(=O)cc(-c3ccc(O)c(O)c3)oc2c1OC` it was 26.5%; in that of `COc1c(OC)c(OC)c2c(=O)cc(-c3ccccc3O)oc2c1OC`, 4.2%.

In the case of `COc1c(OC)c(O)c2c(=O)cc(-c3ccccc3O)oc2c1OC`, in experiment [2], the IC50 is greater than 64 µM. For the same compound, the inhibition of growth at 32 µM in experiment [1] was 30.7%. For `COc1c(OC)c(OC)c2c(=O)cc(-c3cccc(O)c3)oc2c1OC`, the inhibition of growth at 32 µM in experiment [1] was 18.3%. Still for that read-out and setting: in the case of `COc1c(OC)c(O)c2c(=O)cc(-c3ccc(O)cc3)oc2c1OC` [XANTHOMICROL] it was 42.3%.

In the case of `COc1ccc(-c2cc(=O)c3c(OC)c(OC)c(OC)c(OC)c3o2)cc1OC` [NOBILETIN], the “growth inhibition (GI)” value in experiment [3] is “Active”. Besides, the inhibition of growth at 32 µM in experiment [1] worked out at 47.4%. Moreover, the inhibition of growth at 64 µM in experiment [4] came out at 80%. The “growth inhibition (GI)” value in experiment [5] was “Dose-dependent effect”. `COc1ccccc1-c1cc(=O)c2c(OC)c(OC)c(OC)c(OC)c2o1`: the inhibition of growth at 32 µM in experiment [1] was 23.3%. Consider `COc1ccc(-c2cc(=O)c3c(O)c(OC)c(OC)c(OC)c3o2)cc1OC` [5-DEMETHYLNOBILETIN], for which the inhibition of growth at 32 µM in experiment [1] was found to be 17.2%. On the same count and under the same terms, in the case of `COc1cc(OC)cc(-c2cc(=O)c3c(OC)c(OC)c(OC)c(OC)c3o2)c1` it was 59.9%. In the case of `COc1c(OC)c(OC)c2c(=O)cc(-c3c(O)cccc3O)oc2c1OC`, the IC50 in experiment [2] was found to be 55 µM. Moreover, the inhibition of growth at 32 µM in experiment [1] is 5.1%.
